The source made the active and inactive calls. No cut-off for these calls is given here.
Columns and labels:
Rattus norvegicus [1] = assay: Number of rats responding on LSD lever/number of rats treated at dose 4.0 mg/kg; 5/8; assay type: functional, organism-based; set-up: dose 4 mg/kg
Method in brief: (§1)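 Male Sprague–Dawley rats (200-240 g, housed singly) trained in a two-lever operant task to discriminate ip saline from LSD tartrate 0.08 mg/kg. Reinforcement was 45 mg food pellets on an FR50 schedule, with 15-min daily training sessions. Test drugs were given 30 min before testing. A test ended at 50 responses on either lever or at 5 min; rats not completing 50 presses were scored disrupted and excluded.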

Rattus norvegicus [2] = assay: Number of rats responding on LSD lever/number of rats treated at dose 8.0 mg/kg; 6/8; assay type: functional, organism-based; set-up: dose 8 mg/kg; method in brief: as §1
Rattus norvegicus [3] = assay: Number of rats responding on LSD lever/number of rats treated at dose 10.0 mg/kg; 10/12; assay type: functional, organism-based; set-up: dose 10 mg/kg; method in brief: as §1
Rattus norvegicus [4] = assay: Number of rats responding on LSD lever/number of rats treated at dose 0.25 mg/kg; 1/8; assay type: functional, organism-based; set-up: dose 0.25 mg/kg; method in brief: as §1
Rattus norvegicus [5] = assay: Number of rats responding on LSD lever/number of rats treated at dose 1.0 mg/kg; 1/8; assay type: functional, organism-based; set-up: dose 1 mg/kg; method in brief: as §1
Rattus norvegicus [6] = organism: Rattus norvegicus; assay: Compound was evaluated for the drug discrimination assay and the ED50 (potency) was determined; assay type: functional; method in brief: as §1
Rattus norvegicus [7] = assay: Percentage responding on LSD lever at dose 0.25 mg/kg; assay type: functional; method in brief: as §1
Rattus norvegicus [8] = assay: Percentage responding on LSD lever at dose 1.0 mg/kg; assay type: functional; method in brief: as §1
Rattus norvegicus [9] = assay: Percentage responding on LSD lever at dose 10.0 mg/kg; assay type: functional; method in brief: as §1
Rattus norvegicus [10] = assay: Percentage responding on LSD lever at dose 4.0 mg/kg; assay type: functional; method in brief: as §1
Rattus norvegicus [11] = assay: Percentage responding on LSD lever at dose 8.0 mg/kg; assay type: functional; method in brief: as §1
Rattus norvegicus [12] = assay: Number of rats responding on LSD lever/number of rats treated at dose 4.0 mg/kg; 8/8; assay type: functional, organism-based; set-up: dose 4 mg/kg; method in brief: as §1
Rattus norvegicus [13] = assay: Number of rats responding on LSD lever/number of rats treated at dose 0.5 mg/kg; 1/8; assay type: functional, organism-based; set-up: dose 0.5 mg/kg; method in brief: as §1
Rattus norvegicus [14] = assay: Number of rats responding on LSD lever/number of rats treated at dose 1.0 mg/kg; 4/8; assay type: functional, organism-based; set-up: dose 1 mg/kg; method in brief: as §1
Rattus norvegicus [15] = assay: Number of rats responding on LSD lever/number of rats treated at dose 2.0 mg/kg; 6/8; assay type: functional, organism-based; set-up: dose 2 mg/kg; method in brief: as §1
Rattus norvegicus [16] = assay: Number of rats responding on LSD lever/number of rats treated at dose 3.0 mg/kg; 8/10; assay type: functional, organism-based; set-up: dose 3 mg/kg; method in brief: as §1
Rattus norvegicus [17] = assay: Percentage responding on LSD lever at dose 0.5 mg/kg; assay type: functional; method in brief: as §1
Rattus norvegicus [18] = assay: Percentage responding on LSD lever at dose 2.0 mg/kg; assay type: functional; method in brief: as §1
Rattus norvegicus [19] = assay: Percentage responding on LSD lever at dose 3.0 mg/kg; assay type: functional; method in brief: as §1
Rattus norvegicus [20] = assay: Percentage responding on LSD lever at dose 16.0 mg/kg; assay type: functional; method in brief: as §1

Compound | Activity (Rattus norvegicus [1]) | Activity (Rattus norvegicus [2]) | Activity (Rattus norvegicus [3]) | Activity (Rattus norvegicus [4]) | Activity (Rattus norvegicus [5]) | ED50 (Rattus norvegicus [6]) [mg/kg] | Responding (Rattus norvegicus [7]) [%] | Responding (Rattus norvegicus [8]) [%] | Responding (Rattus norvegicus [9]) [%] | Responding (Rattus norvegicus [10]) [%] | Responding (Rattus norvegicus [11]) [%] | Activity (Rattus norvegicus [12]) | Activity (Rattus norvegicus [13]) | Activity (Rattus norvegicus [14]) | Activity (Rattus norvegicus [15]) | Activity (Rattus norvegicus [16]) | Responding (Rattus norvegicus [17]) [%] | Responding (Rattus norvegicus [18]) [%] | Responding (Rattus norvegicus [19]) [%] | Responding (Rattus norvegicus [20]) [%]
COc1cc2c(cc1CC(C)N)OCC2 (stereo not drawn) | Weak activity | Weak activity | Active | inactive | inactive | 2.12 | 13 | 13 | 83 | 63 | 75 | – | – | – | – | – | – | – | – | –
COc1cc2c(cc1CC(C)N)OCO2 (stereo not drawn) | – | – | – | – | – | 1.71 | – | 50 | – | 100 | – | Active | inactive | Weak activity | Weak activity | Active | 13 | 75 | 80 | –
COc1cc2c(cc1CC(C)N)OC(C)C2 (stereo not drawn) | – | – | – | – | – | 5.5 | – | – | – | 38 | 63 | – | – | – | – | – | 0 | 0 | – | 88
